Experimental findings from ChEMBL document CHEMBL3580554, “Design, synthesis, and anticonvulsant activity of new hybrid compounds derived from 2-(2,5-dioxopyrrolidin-1-yl)propanamides and 2-(2,5-dioxopyrrolidin-1-yl)butanamides” (J Med Chem, 2015) are described below.

Series [1] concerns Mus musculus. Description: Anticonvulsant activity in Swiss mouse assessed as protection against seizures at 300 mg/kg, ip dosed 0.5 hrs before initiation of maximal electroconvulsions by maximal electroshock test. It is filed as functional. An outline of the steps: (§1)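 Mice were dosed i.p. at a fixed 300 or 100 mg/kg (6 Hz: 100 mg/kg only). Protection was then scored against MES, sc PTZ or 6 Hz seizures at pretreatment times of 0.25, 0.5, 1 and 2 h. Groups were four mice, scored as number protected / number tested. This also gives the time course and time of peak effect.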
(In general: In the maximal electroshock model the usual endpoint is tonic extension of the hind limbs.)

The test system of series [2] is Mus musculus. Description: Anticonvulsant activity in Swiss mouse assessed as protection against seizures at 300 mg/kg, ip dosed 1 hr before initiation of maximal electroconvulsions by maximal electroshock test. It is filed as functional. An outline of the steps:
as §1

The subject of series [3] is Mus musculus. Description: Anticonvulsant activity in Swiss mouse assessed as protection against seizures at 300 mg/kg, ip dosed 0.5 hrs before pentylenetetrazole challenge by subcutaneous pentylenetetrazole seizure test. It is filed as functional. A digest of the protocol: as §1
Series [4] has as its system Mus musculus. Description: Anticonvulsant activity in Swiss mouse assessed as protection against seizures at 300 mg/kg, ip dosed 1 hr before pentylenetetrazole challenge by subcutaneous pentylenetetrazole seizure test. It is filed as functional. An outline of the steps: as §1
Series [5] has as its system Mus musculus. Put plainly: Anticonvulsant activity in Swiss mouse assessed as protection against seizures at 300 mg/kg, ip dosed 2 hrs before pentylenetetrazole challenge by subcutaneous pentylenetetrazole seizure test. It is filed as functional. An outline of the steps:
as §1

Series [6] has as its system Mus musculus. Description: Anticonvulsant activity in Swiss mouse assessed as protection against seizures at 100 mg/kg, ip dosed 1 hr before pentylenetetrazole challenge by subcutaneous pentylenetetrazole seizure test. It is filed as functional. An outline of the steps:
as §1

The species entered for series [7] is Rattus norvegicus. Description: Inhibition of [3H]BTX binding to sodium channel site 2 in rat cerebral cortex synaptosomes at 100 uM incubated for 60 mins by scintillation counting based radioligand displacement assay. It is filed as subcellular. A digest of the protocol:
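Synaptoneurosomal preparations from rat cerebral cortex were used. The read-out was inhibition of specific [3H]BTX binding to the voltage-sensitive sodium channel (site 2), expressed as % inhibition of control specific binding. Compounds were tested at 1, 10, 100 and 500 μM. Inhibition above 50% was taken as significant.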
(Displacement assays read how much labelled ligand stays bound in the presence of the test substance.)

Series [8] concerns Mus musculus. Put plainly: Anticonvulsant activity in ip dosed Swiss mouse assessed as protection against seizures measured at 0.5 hrs of time to peak effect by maximal electroshock test. It is filed as functional. A digest of the protocol:
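Median effective doses (ED50, mg/kg) were determined i.p. in mice at the time of peak effect in the MES, sc PTZ or 6 Hz tests. Only compounds giving at least 50% protection at 100 mg/kg in that test were taken forward.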

The subject of series [9] is Mus musculus. Description: Protective index, ratio of neurotoxic TD50 in Swiss mouse by Chimney test to anticonvulsant ED50 in Swiss mouse measured at 0.5 hrs of time to peak effect by subcutaneous pentylenetetrazole seizure test. It is filed as functional. An outline of the steps: (§2)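 Protective index was calculated as TD50 (chimney test, mouse, i.p.) divided by ED50 from the matching MES, sc PTZ or 6 Hz test, both taken at the time of peak effect.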

For series [10], the species on record is Mus musculus. Put plainly: Protective index, ratio of neurotoxic TD50 in Swiss mouse by Chimney test to anticonvulsant ED50 in Swiss mouse measured at 0.5 hrs of time to peak effect by 6 Hz test by 6 Hz psychomotor seizure test. It is filed as functional. A digest of the protocol:
as §2

The subject of series [11] is Mus musculus. Description: Anticonvulsant activity in ip dosed Swiss mouse assessed as protection against seizures measured at 1 hr of time to peak effect by maximal electroshock test. It is filed as functional.
Series [12] in a line: Toxicity in ip dosed Swiss mouse assessed as induction of motor performance impairment measured within 60 seconds measured at 1 hr of time to peak effect by Chimney test. It is filed as organism-based. Conditions: in vivo. An outline of the steps:
(§3)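 Neurotoxicity (TD50) estimated in mice i.p. by chimney test for motor coordination impairment; protective index calculated as TD50/ED50 for each seizure model.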

Series [13] in a line: Protective index, ratio of neurotoxic TD50 in Swiss mouse by Chimney test to anticonvulsant ED50 in Swiss mouse measured at 1 hr of time to peak effect by 6 Hz test by 6 Hz psychomotor seizure test. It is filed as toxicity. Conditions: in vivo, read-out: Ratio TD50/ED50. A digest of the protocol: as §3
Series [14] is filed under the species Rattus norvegicus. Description: Inhibition of [125I]omega-conotoxin GVIA binding to N-type calcium channel in rat cerebral cortex synaptosomes at 100 uM incubated for 30 mins by scintillation counting based radioligand displacement assay. It is filed as subcellular.
For series [15], the system named is Liver microsome. Put plainly: Drug metabolism in human liver microsomes assessed as metabolite M1 formation at 50 uM in presence of NADPH regeneration system pre-incubated at 37 degC for 5 min and measured 2 hrs after post NADPH system addition by UPLC and LC-MS/MS method. It is filed as ADME. A digest of the protocol:
(§4)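 The compound was incubated 2 h with human liver microsomes. Metabolites were detected by full-scan chromatogram and identified by LC/MS from their [M+H]+ molecular masses.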

Series [16] relates to Liver microsome. Description: Drug metabolism in human liver microsomes assessed as metabolite M2 formation at 50 uM in presence of NADPH regeneration system pre-incubated at 37 degC for 5 min and measured 2 hrs after post NADPH system addition by UPLC and LC-MS/MS method. It is filed as ADME. An outline of the steps:
as §4
Background: Liver microsomes are vesicles of endoplasmic reticulum, rich in cytochrome P450 enzymes.

Series [17] has as its system Liver microsome. Put plainly: Drug metabolism in human liver microsomes assessed as metabolite M3 formation at 50 uM in presence of NADPH regeneration system pre-incubated at 37 degC for 5 min and measured 2 hrs after post NADPH system addition by UPLC and LC-MS/MS method. It is filed as ADME. An outline of the steps:
as §4

Another series addresses CYP3A4 (Homo sapiens, UniProt P08684). Put plainly: Inhibition of human recombinant CYP3A4 assessed as remaining enzyme activity by measuring conversion of luciferin-PPXE into D-luciferin at 25 uM by luminescence CYP3A4 P450-Glo assay relative to untreated control. It is filed as ADME. Conditions: recombinant CYP3A4, probe luciferin-PPXE, read-out: Activity.

CYP3A4, sequence (P08684 whole entry): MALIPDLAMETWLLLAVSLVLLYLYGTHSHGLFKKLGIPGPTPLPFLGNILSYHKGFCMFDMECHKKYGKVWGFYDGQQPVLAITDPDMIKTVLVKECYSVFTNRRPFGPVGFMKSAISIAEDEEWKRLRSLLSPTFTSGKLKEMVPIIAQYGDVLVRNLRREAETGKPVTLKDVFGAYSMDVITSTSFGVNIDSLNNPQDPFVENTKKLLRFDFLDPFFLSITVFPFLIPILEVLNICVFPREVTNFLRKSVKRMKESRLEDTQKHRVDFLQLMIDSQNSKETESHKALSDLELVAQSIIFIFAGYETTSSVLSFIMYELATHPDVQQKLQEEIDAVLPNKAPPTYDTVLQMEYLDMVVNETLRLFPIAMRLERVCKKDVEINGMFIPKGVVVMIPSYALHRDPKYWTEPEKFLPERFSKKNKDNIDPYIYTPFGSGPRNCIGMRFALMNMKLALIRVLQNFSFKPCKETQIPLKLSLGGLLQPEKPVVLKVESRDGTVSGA

For orientation: inhibition means the relative decrease from the control value, in per cent. By ED50 is commonly meant the dose that gives a 50% effect, or the effect in half of the subjects. The TD50 is the dose at which the toxic effect under study appears in half of the subjects. Take `CC(C(=O)N1CCN(c2cccc(C(F)(F)F)c2)CC1)N1C(=O)CCC1=O` (racemic): the Activity in the series on Mus musculus [1] is 100%; in the series on Mus musculus [2], 100%; in the series with Mus musculus [3] it was 100%; in the series with Mus musculus [4], 100%; with Mus musculus [5] it was 100%; with Mus musculus [6], 75%. Besides, the inhibition in the series filed under Rattus norvegicus [7] amounted to 37.4%; in the series filed under Rattus norvegicus [14] it was 13.9%. Moreover, the ED50 in the series with Mus musculus [8] came out at 88.4 mg/kg; in the series on Mus musculus [11] it was 85.1 mg/kg. For the same molecule, the “Ratio TD50/ED50” value in the series with Mus musculus [9] was greater than 25.04; in the series filed under Mus musculus [10] it was greater than 71.43. For the same molecule, the TD50 at 1 h in series [12] was determined as 824 mg/kg. Besides, the selectivity ratio at 1 h in series [13] came out at 23.5. Further, the Drug metabolism result in the series with Liver microsome [15], in the series with Liver microsome [16] and in the series with Liver microsome [17] was “metabolite_detected” each time. In addition, the activity at 25 µM at CYP3A4 was determined as 68.4%.
